Active and inactive are the calls of the source. No cut-off for these calls is given here.
How the values were obtained:
Mus musculus [1] = assay: Toxicity in NOD/SCID mouse xenografted with human MIAPaCa2 cells assessed as body weight loss at 5 mg/kg, ip administered 5 times a week until day 44; type: organism-based; conditions: in vivo
Procedure, shortened: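 Subcutaneous flank MIA PaCa-2 xenografts (2.0×10^6 cells) in 6-week NOD/SCID mice, randomized at 65 mm3 (n=5/group: vehicle or drug). Dosed ip in 5% DMSO/60% propylene glycol/35% saline, five days on/two off, to day 44. Body weight tracked and mice watched for weakness, weight loss or lethargy; mean ± SEM.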

BXPC-3 = assay: Induction of unfolded protein response in human BxPC3 cells assessed as upregulation of CHOP expression at 2 uM by Western blot analysis; type: functional, cell-based; conditions: TDE = time-dependent effect
Procedure, shortened: (§1)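 Immunoblotting. Cells (4×10^5) in 60 mm dishes were treated, lysed 30 min at 4°C and quantified by BCA. 40 μg protein was run on SDS-PAGE and transferred to PVDF. Primary antibodies (1:1000) incubated overnight at 4°C, then Dylight 800 secondary, with fluorescent scanning. Bands were normalized to GAPDH or actin loading controls. Mean ± SD, three independent experiments, Student's t-test.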

MIA PaCa-2 [2] = assay: Inhibition of mtDNA transcription from HSP2 promoter in human MIAPaCa2 cells at 5 times IC50 after 4 hrs by Bru-seq analysis; type: functional, cell-based
Procedure, shortened: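 Nascent RNA sequencing (Bru-seq): 4×10^6 MIA PaCa-2 cells seeded in 10 cm dishes, treated next day for 4 h with drug or DMSO. Bromouridine (2 mM final) added for the last 30 min. Total RNA taken in TRIZOL; labeled RNA immunocaptured, converted to cDNA libraries and deep sequenced. Signal compared with DMSO-treated cells.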

Mus musculus [3] = assay: Toxicity in NOD/SCID mouse xenografted with human MIAPaCa2 cells assessed as microscopic changes in heart at 5 mg/kg, ip administered 5 times a week until day 44 by hematoxylin and eosin staining-based inverted microscopic method; type: organism-based; conditions: in vivo
Procedure, shortened: (§2)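 Necropsy after the 44-day ip course in MIA PaCa-2 xenograft-bearing NOD/SCID mice: heart, kidney, liver, lung, spleen and pancreas fixed in 10% neutral buffered formalin, paraffin-embedded, sectioned and stained with hematoxylin and eosin. Sections examined by inverted microscope at 20X, compared with vehicle-treated animals.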

MIA PaCa-2 [4] = assay: Antitumor activity against human MIAPaCa2 cells xenografted in NOD/SCID mouse assessed as delay of tumor growth at 5 mg/kg, ip administered 5 times a week until day 44 followed by dose escalation up to 20 mg/kg until day 67; type: functional, organism-based
Procedure, shortened: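 Subcutaneous MIA PaCa-2 flank xenografts in NOD/SCID mice, randomized at 65 mm3. Dosing was 5 mg/kg ip in 5% DMSO/60% propylene glycol/35% saline, five days on and two off, to day 44. Two mice per group then continued with the dose gradually raised to 20 mg/kg until day 67. Tumor volume was taken by caliper and body weight monitored.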

[5] = Cytotoxicity against HPDEC assessed as decrease in cell proliferation after 72 hrs by MTT assay; type: cell-based; conditions: Homo sapiens
Procedure, shortened: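 MTT assay. Cells (3000–8000/well) attached overnight in RPMI1640 with 10% FBS; the GR line was kept with 200 nM gemcitabine. Serial dilutions (30 nM–10 μM for most lines) were applied for 72 h. MTT was added at a final 300 μg/mL for 3 h at 37°C, formazan was dissolved in DMSO and A570 read. Inhibition = (1 − OD treated/OD control) × 100. IC50 given as mean ± SD, three independent experiments.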

Mus musculus [6] = assay: Toxicity in NOD/SCID mouse xenografted with human MIAPaCa2 cells assessed as microscopic changes in spleen at 5 mg/kg, ip administered 5 times a week until day 44 by hematoxylin and eosin staining-based inverted microscopic method; type: organism-based; conditions: in vivo; procedure, shortened: as §2
MIA PaCa-2 [7] = assay: Induction of reactive oxygen species generation in human MIAPaCa2 cells assessed as upregulation of HO-1 expression at 2 uM after 4 to 24 hrs by Western blot analysis; type: functional, cell-based; procedure, shortened: as §1
Mus musculus [8] = assay: Induction of unfolded protein response in tumor of NOD/SCID mouse xenografted with MIAPaCa2 cells assessed as upregulation of GRP78 expression at 5 mg/kg, ip administered 5 times a week until day 44 by Western blot method; type: functional, organism-based
Procedure, shortened: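 Dosed ip in 5% DMSO/60% propylene glycol/35% saline, five days on/two off, until day 44, versus vehicle. Tumor lysates immunoblotted with primary antibodies, Dylight 800 secondary, fluorescent scan.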

MIA PaCa-2 [9] = assay: Downregulation of Sp3 gene expression in human MIAPaCa2 cells at IC50 to 5 times IC50 after 4 hrs by Bru-seq analysis; type: functional, cell-based
MIA PaCa-2 [10] = assay: Antiproliferative activity against human MIAPaCa2 cells xenografted in NOD/SCID mouse at 5 mg/kg, ip administered 5 times a week until day 44 by ki67 staining-based assay; type: functional, organism-based

Structure (SMILES): O=C1C(Nc2ccc(-c3ccccc3)cc2)=CC(=O)c2ncncc21
- Activity (Mus musculus [1]): Non-Toxic
- Activity (BXPC-3): Tde
- inhibition (MIA PaCa-2 [2]): Active
- Activity (Mus musculus [3]): Non-Toxic
- Activity (MIA PaCa-2 [4]): Active
- IC50 [5]: 2700 nM
- Activity (Mus musculus [6]): Non-Toxic
- Activity (MIA PaCa-2 [7]): Active
- Activity (Mus musculus [8]): Active
- Activity (MIA PaCa-2 [9]): inactive
- Activity (MIA PaCa-2 [10]): Active

Reference: ChEMBL document CHEMBL4052826, “Design and Synthesis of Novel Reactive Oxygen Species Inducers for the Treatment of Pancreatic Ductal Adenocarcinoma” (J Med Chem, 2018)
